Most compounds without a hit are left out; they make up all but 4.9% or so of the library.
STAT1 inh: STAT1 signaling inhibition; NIH 3T3 STAT1-luciferase reporter, IFN-gamma, luminescence; 200,000 tested, 0.35% active; inhibition, % at 5.5 µM;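 active = inhibition above a set limit, the mean inhibition across all tested compounds plus 3 SD, cut at about 34% in these data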
APP 5'UTR act: activates APP 5'UTR luciferase reporter; SH-SY5Y APP 5'UTR luciferase reporter, luminescence; zero percent = DMSO vehicle wells; activation, % at 2 µM; 190,000 tested, 1% active;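 active = activation above a set limit, based on mean plus 3 SD of controls, cut at about 140% in these data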
STAT3 blocker: reduces IL-6 driven STAT3 reporter signal; U3A cells, IL-6 STAT3-luciferase reporter, luminescence; host cell line lacks STAT1; inhibition, % at 5.5 µM; 190,000 tested, 0.89% active; AID 862;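 active = inhibition above the mean inhibition across all screened compounds plus 3 SD, cut at about 44% in these data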
NF-kB neuron act: compounds increasing NF-kB expression in human neuronal cells. fold change at 12.5 µM. 190,000 tested, 1.6% active. AID 1239. NF-kB reporter expression; active compounds read high; in the data active = fold change above about 3.3
STAT3 act: STAT3 signaling activation. 190,000 tested, 0.91% active. activation (% of control), % at 5.6 µM. U3A cells, IL-6 STAT3-luciferase reporter, luminescence; 100% = signal with IL-6 EC80 alone;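 active = activation above the screen-wide mean of compound activation plus 3 SD, cut at about 130% in these data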
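Material: human U3A cells carrying STAT3-luciferase construct. Measured by: reporter luminescence signal. Timing: compound 1 h, then IL-6 6 h at 37 °C.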
STAT1 activator: activators of IFN-gamma induced STAT1 signaling. NIH 3T3 STAT1-luciferase reporter, luminescence; 100% = IFN-gamma alone, no compound. activation (% of control), % at 5.5 µM. 200,000 tested, 2.6% active;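 active = activation above the screen-wide mean activation plus 3 SD, cut at about 130% in these data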
Hits are given with their value.

Cc1ccc(S(=O)(=O)N(C)CCCC(=O)Nc2ccc(F)cc2)cc1 was read as STAT1 inh inactive, APP 5'UTR act inactive, STAT3 blocker inactive, NF-kB neuron act inactive, STAT3 act inactive and STAT1 activator inactive.
CCOc1ccc2nc(NC(=O)CSC3=NCCS3)sc2c1 was read as STAT1 inh inactive, APP 5'UTR act inactive, STAT3 blocker inactive, NF-kB neuron act inactive, STAT3 act inactive and STAT1 activator 129.
Screening COc1ccccc1-c1cc(C(=O)Nc2cccnc2)no1 returned STAT1 inh inactive, APP 5'UTR act inactive, STAT3 blocker inactive, NF-kB neuron act inactive, STAT3 act inactive and STAT1 activator 131.0.
`CC1(C)CC(NC(=O)c2ccccn2)CC(C)(C)N1O` gave STAT1 inh inactive, APP 5'UTR act inactive, STAT3 blocker inactive, NF-kB neuron act inactive, STAT3 act inactive and STAT1 activator inactive.
Screening CC1CCCC(NC(=O)COC(=O)[C@@H](NC(=O)c2ccco2)C(C)C)C1C (stereo partly drawn) returned STAT1 inh inactive, APP 5'UTR act inactive, STAT3 blocker inactive, NF-kB neuron act inactive, STAT3 act inactive and STAT1 activator inactive.
Screening Cc1ccc(N/C=C2\CCCCC2=O)nc1 returned STAT1 inh inactive, APP 5'UTR act inactive, STAT3 blocker inactive, NF-kB neuron act inactive, STAT3 act inactive and STAT1 activator 135.
O=S(=O)(CCc1nc2ccccc2s1)c1ccc(Cl)cc1 was read as STAT1 inh inactive, APP 5'UTR act inactive, STAT3 blocker inactive, NF-kB neuron act inactive, STAT3 act inactive and STAT1 activator inactive.
For CCCn1c(NC(=O)c2ccc(Br)cc2)nc2ccccc21 the results were STAT1 inh inactive, APP 5'UTR act inactive, STAT3 blocker inactive, NF-kB neuron act inactive, STAT3 act 134 and STAT1 activator inactive.
For O=C1/C(=C\c2ccc([N+](=O)[O-])cc2)CCc2ccccc21 the results were STAT1 inh inactive, APP 5'UTR act 136, STAT3 blocker inactive, NF-kB neuron act inactive, STAT3 act inactive and STAT1 activator inactive.
For O=C1c2ccccc2C(=O)N1CCN1CCc2ccccc21 the results were STAT1 inh inactive, APP 5'UTR act inactive, STAT3 blocker inactive, NF-kB neuron act inactive, STAT3 act inactive and STAT1 activator 132.
For Nc1ccc2c(c1)OC1(CCCCC1)O2 the results were STAT1 inh inactive, APP 5'UTR act inactive, STAT3 blocker inactive, NF-kB neuron act inactive, STAT3 act 134.7 and STAT1 activator inactive.
Screening Cc1cc(C(=O)COC(=O)c2cccn2C)c(C)n1Cc1ccco1 returned STAT1 inh 36.8, APP 5'UTR act 165.6, STAT3 blocker 68.9, NF-kB neuron act inactive, STAT3 act inactive and STAT1 activator inactive.
Screening COc1cccc(-c2nnc(SCC(=O)Nc3cc(C)on3)o2)c1 returned STAT1 inh inactive, APP 5'UTR act inactive, STAT3 blocker inactive, NF-kB neuron act inactive, STAT3 act inactive and STAT1 activator inactive.
`N#CC(c1cccc(Cl)c1)c1ccc2c(C(F)(F)F)cc(C(F)(F)F)nc2n1` (stereo not drawn) gave STAT1 inh 61, APP 5'UTR act inactive, STAT3 blocker 86, NF-kB neuron act inactive, STAT3 act inactive and STAT1 activator inactive.
CC1CC1C(=O)OCc1cc(=O)n2cc(Br)ccc2n1 (stereo not drawn) was read as STAT1 inh inactive, APP 5'UTR act inactive, STAT3 blocker inactive, NF-kB neuron act inactive, STAT3 act inactive and STAT1 activator 136.
For Cc1ccc(C(=O)C2CCNCC2)cc1 the results were STAT1 inh inactive, APP 5'UTR act inactive, STAT3 blocker inactive, NF-kB neuron act inactive, STAT3 act inactive and STAT1 activator inactive.
Screening Cc1ccc2nc(SCC(=O)NCc3ccco3)c(C#N)cc2c1 returned STAT1 inh inactive, APP 5'UTR act 137.3, STAT3 blocker inactive, NF-kB neuron act inactive, STAT3 act inactive and STAT1 activator inactive.
`N/C(=N\OC(=O)Cc1ccccc1)c1cccc(Br)c1` gave STAT1 inh inactive, APP 5'UTR act inactive, STAT3 blocker inactive, STAT3 act inactive and STAT1 activator inactive.
`COc1ccc(-c2nc(C3CCCCC3)no2)cc1OC` gave STAT1 inh inactive, APP 5'UTR act inactive, STAT3 blocker inactive, NF-kB neuron act inactive, STAT3 act inactive and STAT1 activator 134.
Screening COc1cccc(-c2nc(N3CCN(c4ccccc4)CC3)c3ccccc3n2)c1O returned STAT1 inh inactive, APP 5'UTR act inactive, STAT3 blocker inactive, NF-kB neuron act inactive, STAT3 act inactive and STAT1 activator inactive.
CC(C)Oc1cc(N)c(Cl)cc1Cl was read as STAT1 inh inactive, APP 5'UTR act inactive, STAT3 blocker inactive, NF-kB neuron act inactive, STAT3 act inactive and STAT1 activator inactive.
Screening CCOc1ccc2nc(NC(=O)c3cnccn3)sc2c1 returned STAT1 inh inactive, APP 5'UTR act inactive, STAT3 blocker inactive, NF-kB neuron act inactive, STAT3 act inactive and STAT1 activator 138.
Screening CCC(C)c1ccc(NC(=O)c2cccnc2)cc1 (stereo not drawn) returned STAT1 inh inactive, APP 5'UTR act inactive, STAT3 blocker inactive, NF-kB neuron act 3.91, STAT3 act inactive and STAT1 activator 133.0.
For Cn1cc([N+](=O)[O-])c(C(=O)N/N=C\c2c[nH]c3ccccc23)n1 the results were STAT1 inh inactive, APP 5'UTR act inactive, STAT3 blocker inactive, NF-kB neuron act inactive, STAT3 act inactive and STAT1 activator inactive.
O=C(COC(=O)CNS(=O)(=O)c1cccc(Br)c1)Nc1ccccc1Sc1ccccc1 was read as STAT1 inh inactive, APP 5'UTR act inactive, STAT3 blocker inactive, NF-kB neuron act inactive, STAT3 act inactive and STAT1 activator inactive.
For CCOC(=O)c1sc2nc(C)nc(SCC(=O)N(C)C3CCS(=O)(=O)C3)c2c1C (stereo not drawn) the results were STAT1 inh inactive, APP 5'UTR act inactive, STAT3 blocker inactive, NF-kB neuron act inactive, STAT3 act inactive and STAT1 activator inactive.
For CCOC(=O)/C=C/c1cnn(-c2ccccc2)c1 the results were STAT1 inh inactive, APP 5'UTR act inactive, STAT3 blocker inactive, NF-kB neuron act inactive, STAT3 act inactive and STAT1 activator 138.
Screening Cc1ccc(-c2cc(NC(=O)CCl)n(-c3ccccc3)n2)cc1 returned STAT1 inh inactive, APP 5'UTR act inactive, STAT3 blocker inactive, NF-kB neuron act inactive, STAT3 act inactive and STAT1 activator inactive.
For COc1ccc(N2C(N)=NC(N)=NC2(C)C)cc1 the results were STAT1 inh inactive, APP 5'UTR act inactive, STAT3 blocker inactive, NF-kB neuron act 3.9, STAT3 act inactive and STAT1 activator inactive.
For O=C(NNC(=O)c1cccc(Br)c1)Nc1ccc(Cl)cc1 the results were STAT1 inh inactive, APP 5'UTR act inactive, STAT3 blocker inactive, NF-kB neuron act inactive, STAT3 act inactive and STAT1 activator inactive.
`Cc1ccc(C(=O)Nc2nc(C)c(C)s2)o1` gave STAT1 inh inactive, APP 5'UTR act inactive, STAT3 blocker inactive, NF-kB neuron act 4.03, STAT3 act inactive and STAT1 activator 131.9.
`CCN(CC)CCCNC(=O)c1cc(-c2ccc(Cl)cc2)on1` gave STAT1 inh inactive, APP 5'UTR act inactive, STAT3 blocker inactive, NF-kB neuron act inactive, STAT3 act inactive and STAT1 activator inactive.

Screens: PubChem BioAssay, several laboratories
